Test results as given in ChEMBL document CHEMBL4513216, “Probing the Open Global Health Chemical Diversity Library for Multistage-Active Starting Points for Next-Generation Antimalarials” (ACS Infect Dis, 2020).

Test: Toxicity liver stage against HepG2, at 10uM
Format: cell-based
Parameters: test concentration 10 uM, cell line HepG2-A16-CD81EGFP
Conditions: human, HepG2-A16-CD81EGFP cells; read-out: INHIBITION
Procedure, shortened: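 Uninfected HepG2-A16-CD81EGFP cells, 3 × 10^3 per well, 1536-well, plated on prespotted compound at 10 μM final, parasite-free screening media added to match infected plates; puromycin 10 μM positive, DMSO 0.5% negative; run in parallel with 48 h PbLuc assay at 37 °C, 5% CO2; viability by CellTiter-Glo luminescence, normalized to controls.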

Point of comparison: `COc1ccc2c(c1)c(C(=O)Nc1nnn[nH]1)cn2C(C)C`, cytotoxicity at 10 µM -57.8%. Against it:
- O=C(Nc1cnccn1)[C@@H]1C[C@H]2OCC[C@H]2N(c2ncc(F)cn2)C1 — higher, 8.12%
- CC(C)n1cnc2c1C(C(=O)N1CCCC1)N(S(C)(=O)=O)CC2 (stereo not given) — higher, -5.15%
- CCC(C)N1CCc2c(C(=O)N(C)Cc3ccccn3)nn(C)c2C1 (stereo not given) — higher, -2.78%
- CCS(=O)(=O)N1CCn2c(COCC3CCOCC3)cnc2C1C (stereo not given) — higher, 11%
- CN1CCOCC12CCN(Cc1nccs1)CC2 — higher, 6.46%
- O=c1cc(CN2CCCC2)nc2n1CCCN(Cc1ccco1)C2 — higher, 4.01%
- COCCC(=O)N1CC[C@H]2C(=O)N(c3ccsc3)CCO[C@H]2C1 — higher, 10.4%
- CC(C)C(=O)N1CCCC12CCN(C(=O)c1ccno1)C2 (stereo not given) — higher, 7.49%
- CN1CCN(c2ncc3c(=O)n(-c4cccc(F)c4)c(=O)[nH]c3n2)CC1 — higher, -8.85%
- OCCN1CCC(c2csc(Nc3cnccn3)n2)CC1 — higher, -4.26%
- CC(C)Cc1noc(CN2CCN(C(=O)c3cccs3)CC2)n1 — higher, -14.3%
- O=C(COCC1CC1)Nc1ccn(Cc2cccc3cccnc23)n1 — higher, 13.9%
- CC(C)C(=O)NS(=O)(=O)c1ccc(F)c(C(F)(F)F)c1 — higher, -2.32%
- Cc1cccc(N2CCC3(CCCN3Cc3cn(C)nc3C)CC2)n1 — higher, -4.78%
- CCc1nc(CN2CC[C@@](O)(CCOC)[C@H](C)C2)cs1 — higher, 10%
- COc1ccc2c(=O)n(CC3CCCN(C)C3)ccc2c1OC (stereo not given) — higher, -0.391%
- CCc1nccc(CN2CCCC(CNC(=O)c3ccccn3)C2)n1 (stereo not given) — higher, 4.63%
- CC(C)c1cc(NCC(O)c2ccncc2)n2nccc2n1 (stereo not given) — higher, -1.8%
- O=C(c1cccc(-n2cccn2)c1)N1CCCOC(Cn2cccn2)C1 (stereo not given) — higher, -6.58%
- CCN1CCC(CC(=O)N(C)C(C)c2cncs2)CC1 (stereo not given) — higher, 6.05%
- CSCCC(=O)N[C@H]1CC[C@H](Nc2nccc(-c3ccncc3)n2)C1 — higher, -0.664%
- CCc1cc(NCCc2cnccn2)n2nc(C)c(C)c2n1 — higher, 5.18%
- NC(=O)C1CCCN(C(=O)c2ccn(-c3ccc(F)cc3)n2)C1 (stereo not given) — higher, -3.63%
- CCc1ncc2c(n1)CN(Cc1cccc(OCC(N)=O)c1)CC2 — higher, -7.42%
- Cn1cc(C2CCCN2C(=O)CCCOc2ccc(F)cc2)cn1 (stereo not given) — higher, -17.8%
- CCCc1noc(CCC(=O)N2CCCC2c2ccc(OC)cc2)n1 (stereo not given) — higher, -0.403%
- CC(C)c1ncc2c(n1)CN(CC(=O)Nc1ccc(Cl)cn1)CC2 — higher, -1.4%
- CC(Cn1cccn1)NC(=O)Cc1csc(C(C)C)n1 (stereo not given) — higher, -8.57%
- Cc1cc(NC(=O)CN2CCCC2c2noc(C)n2)n(C(C)(C)C)n1 (stereo not given) — higher, 1.53%
- Cc1cnn(CC2CN(Cc3ccccn3)CCO2)c1 (stereo not given) — higher, -2.84%
- c1ccc(-n2ncc(CN3CCCC(Cn4cncn4)C3)n2)cc1 (stereo not given) — higher, -6.04%
- c1ccc(-n2cc(CN3CCCCC3Cn3cncn3)nn2)cc1 (stereo not given) — higher, -14.2%
- O=C(CCc1c(F)cccc1F)NS(=O)(=O)c1ccc2c(c1)OCCO2 — higher, -4.71%
- COCc1nc(C(=O)N2CCCC2c2cc(C)on2)cs1 (stereo not given) — higher, -5.83%
- COc1c(C2CCCN2Cc2cc(C)no2)c(C)nn1C (stereo not given) — higher, -7.25%
- OC(CN1CCOCC1)c1ccc(OC(F)(F)F)cc1 (stereo not given) — higher, -9.36%
- Cc1cc(CN2CCN(C(C)c3nc(C4CC4)no3)CC2)no1 (stereo not given) — higher, 1.35%
- CCN(Cc1cccc(Cl)c1)Cc1nc2c(cnn2C)c(=O)[nH]1 — higher, 1.01%
- CNS(=O)(=O)c1ccc(CNC(=O)NCC2CCCO2)cc1 (stereo not given) — higher, 7.12%
- Cn1cnc2c1C(C(=O)N1CCCC1)N(CC1CC1)CC2 (stereo not given) — higher, 6.37%
- COc1c(CNC2CCCOc3ccc(F)cc32)c(C(C)C)nn1C (stereo not given) — higher, -5.83%
- CC(C)NC(=O)N1CC[C@@H](N(C)C)[C@@H]1Cc1ccccc1 — higher, 9.82%
- Cc1cccc(CN2CCC3(CC2)CC(Oc2cccnc2)C3)n1 — higher, 12.7%
- Cc1noc(C)c1CN1C[C@H]2CC[C@@H](C1)N(Cc1cc(F)cc(F)c1)C2 — higher, -11.9%
